Results published in ChEMBL document CHEMBL1146071, “2,4-diaminopyrimidine derivatives as potent growth hormone secretagogue receptor antagonists” (J Med Chem, 2006).
The source made the active and inactive calls. The rule behind the calls is not given here.

Test system: Rattus norvegicus
Assay: Decrease in body weight in Sprague-Dawley rat at 30 mg/kg, ip after 24 hrs
Format: functional, organism-based
Design: dose 30 mg/kg
Settings: not given
Method in brief: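 Free-fed Sprague-Dawley rats given a single ip dose (10 or 30 mg/kg); body weight taken 24 h after dosing. n = 10/group, mean ± SEM; ANOVA with post hoc Dunnett.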

SMILES	Activity
Nc1nc(N)c(-c2ccc(NCc3ccc(Cl)cc3)cc2)c(COCc2ccccc2)n1	Active

Test system: Rattus norvegicus
Assay: Reduction in cumulative food intake in fasted Sprague-Dawley rat at 10 mg/kg, ip after 24 hrs
Format: functional, organism-based
Design: dose 10 mg/kg
Settings: not given
Method in brief: (§1)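 Single ip dose of 10 or 30 mg/kg to free-fed or 16 h (overnight) fasted Sprague-Dawley rats. Cumulative food intake recorded at 1 and 24 h after dosing. n = 10/group, mean ± SEM; ANOVA with post hoc Dunnett.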

SMILES	Activity
Nc1nc(N)c(-c2ccc(NCc3ccc(Cl)cc3)cc2)c(COCc2ccccc2)n1	Dose-dependent effect

Target: T1, Growth hormone secretagogue receptor type 1 (Homo sapiens, UniProt Q92847)
T1 sequence (Q92847 whole entry): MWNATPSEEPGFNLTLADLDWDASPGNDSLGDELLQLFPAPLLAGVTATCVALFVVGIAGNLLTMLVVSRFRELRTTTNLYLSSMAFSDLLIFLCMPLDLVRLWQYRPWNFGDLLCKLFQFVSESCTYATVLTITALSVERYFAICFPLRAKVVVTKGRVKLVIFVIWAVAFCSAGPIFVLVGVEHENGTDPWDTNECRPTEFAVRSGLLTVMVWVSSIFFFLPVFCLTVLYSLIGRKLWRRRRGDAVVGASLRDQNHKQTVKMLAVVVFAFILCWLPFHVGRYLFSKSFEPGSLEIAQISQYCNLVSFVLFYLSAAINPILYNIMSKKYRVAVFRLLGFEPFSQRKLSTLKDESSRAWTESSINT
Assay: Antagonist activity at human GHS receptor by inhibition of ghrelin-induced intracellular calcium flux in CHOK cells
Format: functional, cell-based
Settings: not given
Method in brief: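 CHO-K cells stably expressing human GHS-R, grown in Ultra-CHO medium with 1% dialyzed FCS and 400 µg/mL G418, plated to confluency overnight. Loaded with Fluo-4 AM plus probenecid for 1-3 h in the dark at RT, then washed. On FLIPR (ex 488/em 520 nm), compound added first and read 3 min, then ghrelin added and read another 3 min. Duplicate or triplicate wells; sigmoidal fit for IC50.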

IC50 [nM]	SMILES
3.6	Nc1nc(N)c(-c2ccc(NCc3ccnc(Cl)c3)cc2)c(COCc2ccccc2)n1
320	Nc1nc(N)c(-c2ccc(NCc3ccc(Cl)s3)cc2)c(COCc2ccccc2)n1
86	Nc1nc(N)c(-c2ccc(NCc3ccncc3)cc2)c(COCc2ccccc2)n1
690	CCc1nc(N)nc(N)c1-c1ccc(NCc2cc(F)c(S(=O)(=O)C(F)(F)F)c(F)c2)cc1
19	N#Cc1ccc(CNc2ccc(-c3c(N)nc(N)nc3COCc3ccccc3)cc2)cc1
10	CC(=O)c1ccc(CNc2ccc(-c3c(N)nc(N)nc3COCc3ccccc3)cc2)cc1
3350	Nc1nc(N)c(-c2ccc(NCc3ccc(Cl)cc3)cc2)c(CCc2ccccc2)n1
180	Nc1nc(N)c(-c2ccc(NCc3ccc(Cl)cc3)cc2)c(COCc2ccccc2)n1

Test system: not listed separately
Assay: Concentration in Sprague-Dawley rat brain at 30 mg/kg, ip after 8 hrs
Format: ADME, organism-based
Design: dose 30 mg/kg, route intraperitoneal
Settings: read-out: Ct
Method in brief: (§2)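 Rats given 30 mg/kg ip. Brain (µg/g) and plasma levels measured at 1 and 8 h after dosing.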

concentration at 8 h [ng/g]	SMILES
400	Nc1nc(N)c(-c2ccc(NCc3ccc(Cl)cc3)cc2)c(CCc2ccccc2)n1
140	Nc1nc(N)c(-c2ccc(NCc3ccc(Cl)cc3)cc2)c(COCc2ccccc2)n1

Test system: Rattus norvegicus
Assay: AUC in Sprague-Dawley rat at 5 mg/kg, iv
Format: ADME, organism-based, Plasma
Design: dose 5 mg/kg, route intravenous
Settings: in vivo
Method in brief: (§3)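 Rats dosed at 5 mg/kg: iv for AUC (µg·h/mL), clearance (L/h·kg) and Cmax (µg/mL); oral for bioavailability unless stated otherwise. Brain (µg/g) and plasma levels taken at 1 and 8 h. Mean of n = 3.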

AUC [ng·h/mL]	SMILES
120	Nc1nc(N)c(-c2ccc(NCc3ccc(Cl)cc3)cc2)c(COCc2ccccc2)n1

Target: not listed separately
Assay: Inhibition of histamine receptor
Settings: not given

IC50 [nM]	SMILES
> 33000	Nc1nc(N)c(-c2ccc(NCc3ccc(Cl)cc3)cc2)c(COCc2ccccc2)n1

Test system: Rattus norvegicus
Assay: Reduction in cumulative food intake in free-fed Sprague-Dawley rat at 10 mg/kg, ip after 24 hrs
Format: functional, organism-based
Design: dose 10 mg/kg
Settings: not given
Method in brief: as §1

SMILES	Activity
Nc1nc(N)c(-c2ccc(NCc3ccc(Cl)cc3)cc2)c(COCc2ccccc2)n1	Dose-dependent effect

Test system: Rattus norvegicus
Assay: Reduction in cumulative food intake in free-fed Sprague-Dawley rat at 30 mg/kg, ip after 24 hrs
Format: functional
Design: scale not given: the % may be the effect or the level left
Settings: route intraperitoneal
Method in brief: as §1

SMILES	Activity [%]
Nc1nc(N)c(-c2ccc(NCc3ccc(Cl)cc3)cc2)c(COCc2ccccc2)n1	29

Target: T2, 5-hydroxytryptamine receptor 2C (Homo sapiens, UniProt P28335)
T2 sequence (P28335 whole entry): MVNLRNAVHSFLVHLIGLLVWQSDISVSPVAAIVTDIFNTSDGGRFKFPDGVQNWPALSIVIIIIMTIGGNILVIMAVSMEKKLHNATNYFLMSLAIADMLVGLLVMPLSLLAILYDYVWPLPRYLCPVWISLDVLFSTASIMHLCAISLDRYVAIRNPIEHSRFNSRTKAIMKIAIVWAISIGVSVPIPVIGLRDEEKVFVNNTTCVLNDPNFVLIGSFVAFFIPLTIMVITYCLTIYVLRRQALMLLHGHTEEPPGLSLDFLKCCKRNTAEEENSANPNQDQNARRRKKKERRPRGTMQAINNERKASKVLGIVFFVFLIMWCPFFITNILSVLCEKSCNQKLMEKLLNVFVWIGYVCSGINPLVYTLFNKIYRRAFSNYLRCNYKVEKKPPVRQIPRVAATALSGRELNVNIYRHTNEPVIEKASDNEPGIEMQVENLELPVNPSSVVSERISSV
Assay: Inhibition of 5HT2C receptor
Settings: not given

IC50 [nM]	SMILES
> 33000	Nc1nc(N)c(-c2ccc(NCc3ccc(Cl)cc3)cc2)c(COCc2ccccc2)n1

Test system: not listed separately
Assay: Plasma concentration in Sprague-Dawley rat at 30 mg/kg, ip after 1 hr
Format: ADME, organism-based
Design: dose 30 mg/kg, route intraperitoneal
Settings: not given
Method in brief: as §2

concentration at 1 h [ng/mL]	SMILES
800	Nc1nc(N)c(-c2ccc(NCc3ccc(Cl)cc3)cc2)c(CCc2ccccc2)n1
500	Nc1nc(N)c(-c2ccc(NCc3ccc(Cl)cc3)cc2)c(COCc2ccccc2)n1

Target: Dopamine receptor
Assay: Inhibition of dopaminergic receptor
Format: protein assay
Settings: not given

IC50 [nM]	SMILES
> 33000	Nc1nc(N)c(-c2ccc(NCc3ccc(Cl)cc3)cc2)c(COCc2ccccc2)n1

Test system: Rattus norvegicus
Assay: Reduction in cumulative food intake in fasted Sprague-Dawley rat at 30 mg/kg, ip after 24 hrs
Format: functional
Design: scale not given: the % may be the effect or the level left
Settings: route intraperitoneal
Method in brief: as §1

SMILES	Activity [%]
Nc1nc(N)c(-c2ccc(NCc3ccc(Cl)cc3)cc2)c(COCc2ccccc2)n1	24

Test system: not listed separately
Assay: Plasma concentration in Sprague-Dawley rat at 5 mg/kg after 1 hr
Format: ADME, organism-based
Design: dose 5 mg/kg
Settings: not given
Method in brief: as §3

concentration at 1 h [ng/mL]	SMILES
350	Nc1nc(N)c(-c2ccc(NCc3ccc(Cl)cc3)cc2)c(COCc2ccccc2)n1

Test system: not listed separately
Assay: Cmax in Sprague-Dawley rat at 5 mg/kg, ip
Format: ADME, organism-based
Design: dose 5 mg/kg, route intraperitoneal
Settings: in vivo

Cmax [ng/mL]	SMILES
260	Nc1nc(N)c(-c2ccc(NCc3ccc(Cl)cc3)cc2)c(COCc2ccccc2)n1

Target: Melanin-concentrating hormone receptor (Homo sapiens, UniProt Q969V1+Q99705)
Assay: Activity against MCH receptor in an intracellular calcium flux assay
Format: functional, cell-based
Settings: not given

IC50 [nM]	SMILES
> 10000	Nc1nc(N)c(-c2ccc(NCc3ccc(Cl)cc3)cc2)c(COCc2ccccc2)n1

Target: not listed separately
Assay: Inhibition of adrenergic receptor
Settings: not given

IC50 [nM]	SMILES
> 33000	Nc1nc(N)c(-c2ccc(NCc3ccc(Cl)cc3)cc2)c(COCc2ccccc2)n1

Test system: not listed separately
Assay: Oral bioavailability in Sprague-Dawley rat at 5 mg/kg
Format: ADME, organism-based
Settings: in vivo
Method in brief: as §3

bioavailability [%]	SMILES
5.5	Nc1nc(N)c(-c2ccc(NCc3ccc(Cl)cc3)cc2)c(COCc2ccccc2)n1

Test system: Rattus norvegicus
Assay: AUC in Sprague-Dawley rat at 5 mg/kg, ip
Format: ADME, organism-based, Plasma
Design: dose 5 mg/kg, route intraperitoneal
Settings: in vivo

AUC [ng·h/mL]	SMILES
1140	Nc1nc(N)c(-c2ccc(NCc3ccc(Cl)cc3)cc2)c(COCc2ccccc2)n1

Test system: not listed separately
Assay: Plasma clearance in Sprague-Dawley rat at 5 mg/kg, iv
Settings: not given

clearance [mL/min/kg]	SMILES
36.7	Nc1nc(N)c(-c2ccc(NCc3ccc(Cl)cc3)cc2)c(COCc2ccccc2)n1

Test system: not listed separately
Assay: Concentration in Sprague-Dawley rat brain at 5 mg/kg after 8 hrs
Format: ADME, organism-based
Design: dose 5 mg/kg
Settings: read-out: Ct
Method in brief: as §3

concentration at 8 h [ng/g]	SMILES
50	Nc1nc(N)c(-c2ccc(NCc3ccc(Cl)cc3)cc2)c(COCc2ccccc2)n1

Target: Muscarinic acetylcholine receptor
Assay: Inhibition of muscarinic receptor
Format: protein assay
Settings: not given

IC50 [nM]	SMILES
> 5500	Nc1nc(N)c(-c2ccc(NCc3ccc(Cl)cc3)cc2)c(COCc2ccccc2)n1

Target: Nociceptin/orphanin FQ receptor, ORL1 (Homo sapiens) (UniProt P41146)
Sequence (P41146 whole entry, looked up): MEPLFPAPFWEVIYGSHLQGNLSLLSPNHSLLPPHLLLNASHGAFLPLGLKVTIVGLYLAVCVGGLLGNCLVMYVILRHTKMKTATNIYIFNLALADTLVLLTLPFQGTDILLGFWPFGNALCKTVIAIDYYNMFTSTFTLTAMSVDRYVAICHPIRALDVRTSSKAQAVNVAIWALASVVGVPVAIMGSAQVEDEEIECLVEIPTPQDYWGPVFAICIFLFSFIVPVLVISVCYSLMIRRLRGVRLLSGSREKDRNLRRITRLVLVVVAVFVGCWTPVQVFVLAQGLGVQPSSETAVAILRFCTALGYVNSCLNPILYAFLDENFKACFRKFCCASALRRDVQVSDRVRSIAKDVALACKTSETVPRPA
Assay: Inhibition of opioid like-1 receptor
Settings: not given

IC50 [nM]	SMILES
> 33000	Nc1nc(N)c(-c2ccc(NCc3ccc(Cl)cc3)cc2)c(COCc2ccccc2)n1

Test system: Rattus norvegicus
Assay: Bioavailability in Sprague-Dawley rat at 5 mg/kg, ip
Format: ADME, organism-based
Settings: in vivo

F [%]	SMILES
68	Nc1nc(N)c(-c2ccc(NCc3ccc(Cl)cc3)cc2)c(COCc2ccccc2)n1

Target: T1, Growth hormone secretagogue receptor type 1
Assay: Displacement of [125I]ghrelin from human GHS receptor expressed in CHOK cells
Format: cell-based
Settings: not given
Method in brief: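 Membranes from CHO-K cells expressing human ghrelin receptor, prepared by sonication and a 60000g spin. Filtered onto PEI-soaked GF/C, washed cold, scintillation counted; percent inhibition, sigmoidal fit for IC50.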

IC50 [nM]	SMILES
1.5	Nc1nc(N)c(-c2ccc(NCc3ccnc(Cl)c3)cc2)c(COCc2ccccc2)n1
43	Nc1nc(N)c(-c2ccc(NCc3ccc(Cl)s3)cc2)c(COCc2ccccc2)n1
21	Nc1nc(N)c(-c2ccc(NCc3ccncc3)cc2)c(COCc2ccccc2)n1
21	CCc1nc(N)nc(N)c1-c1ccc(NCc2cc(F)c(S(=O)(=O)C(F)(F)F)c(F)c2)cc1
2.8	N#Cc1ccc(CNc2ccc(-c3c(N)nc(N)nc3COCc3ccccc3)cc2)cc1
1.2	CC(=O)c1ccc(CNc2ccc(-c3c(N)nc(N)nc3COCc3ccccc3)cc2)cc1
3170	Nc1nc(N)c(-c2ccc(NCc3ccc(Cl)cc3)cc2)c(CCc2ccccc2)n1
19	Nc1nc(N)c(-c2ccc(NCc3ccc(Cl)cc3)cc2)c(COCc2ccccc2)n1

Test system: not listed separately
Assay: Cmax in Sprague-Dawley rat at 5 mg/kg, iv
Format: ADME, organism-based
Design: dose 5 mg/kg, route intravenous
Settings: in vivo
Method in brief: as §3

Cmax [ng/mL]	SMILES
54	Nc1nc(N)c(-c2ccc(NCc3ccc(Cl)cc3)cc2)c(COCc2ccccc2)n1

Test system: not listed separately
Assay: Concentration in Sprague-Dawley rat brain at 30 mg/kg, ip after 1 hr
Format: ADME, organism-based
Design: dose 30 mg/kg, route intraperitoneal
Settings: read-out: Ct
Method in brief: as §2

concentration at 1 h [ng/g]	SMILES
1340	Nc1nc(N)c(-c2ccc(NCc3ccc(Cl)cc3)cc2)c(CCc2ccccc2)n1
330	Nc1nc(N)c(-c2ccc(NCc3ccc(Cl)cc3)cc2)c(COCc2ccccc2)n1

Test system: not listed separately
Assay: Plasma concentration in Sprague-Dawley rat at 5 mg/kg after 8 hrs
Format: ADME, organism-based
Design: dose 5 mg/kg
Settings: not given
Method in brief: as §3

concentration at 8 h [ng/mL]	SMILES
30	Nc1nc(N)c(-c2ccc(NCc3ccc(Cl)cc3)cc2)c(COCc2ccccc2)n1

Test system: not listed separately
Assay: Half life in Sprague-Dawley rat at 5 mg/kg, ip
Format: ADME, organism-based
Design: dose 5 mg/kg, route intraperitoneal
Settings: in vivo

half-life [h]	SMILES
3.9	Nc1nc(N)c(-c2ccc(NCc3ccc(Cl)cc3)cc2)c(COCc2ccccc2)n1

Test system: Rattus norvegicus
Assay: Reduction in cumulative food intake in free-fed Sprague-Dawley rat at 30 mg/kg, ip after 1 hr
Format: functional, organism-based
Design: dose 30 mg/kg
Settings: not given
Method in brief: as §1

SMILES	Activity
Nc1nc(N)c(-c2ccc(NCc3ccc(Cl)cc3)cc2)c(COCc2ccccc2)n1	Dose-dependent effect

Test system: not listed separately
Assay: Plasma concentration in Sprague-Dawley rat at 30 mg/kg, ip after 8 hrs
Format: ADME, organism-based
Design: dose 30 mg/kg, route intraperitoneal
Settings: not given
Method in brief: as §2

concentration at 8 h [ng/mL]	SMILES
90	Nc1nc(N)c(-c2ccc(NCc3ccc(Cl)cc3)cc2)c(CCc2ccccc2)n1
190	Nc1nc(N)c(-c2ccc(NCc3ccc(Cl)cc3)cc2)c(COCc2ccccc2)n1

Test system: not listed separately
Assay: Concentration in Sprague-Dawley rat brain at 5 mg/kg after 1 hr
Format: ADME, organism-based
Design: dose 5 mg/kg
Settings: read-out: Ct
Method in brief: as §3

concentration at 1 h [ng/g]	SMILES
1070	Nc1nc(N)c(-c2ccc(NCc3ccc(Cl)cc3)cc2)c(COCc2ccccc2)n1

Test system: Rattus norvegicus
Assay: Reduction in cumulative food intake in free-fed Sprague-Dawley rat at 10 mg/kg, ip after 1 hr
Format: functional, organism-based
Design: dose 10 mg/kg
Settings: not given
Method in brief: as §1

SMILES	Activity
Nc1nc(N)c(-c2ccc(NCc3ccc(Cl)cc3)cc2)c(COCc2ccccc2)n1	Dose-dependent effect

Target: Cannabinoid receptor 1 (Homo sapiens) (UniProt P21554)
Sequence (P21554 whole entry): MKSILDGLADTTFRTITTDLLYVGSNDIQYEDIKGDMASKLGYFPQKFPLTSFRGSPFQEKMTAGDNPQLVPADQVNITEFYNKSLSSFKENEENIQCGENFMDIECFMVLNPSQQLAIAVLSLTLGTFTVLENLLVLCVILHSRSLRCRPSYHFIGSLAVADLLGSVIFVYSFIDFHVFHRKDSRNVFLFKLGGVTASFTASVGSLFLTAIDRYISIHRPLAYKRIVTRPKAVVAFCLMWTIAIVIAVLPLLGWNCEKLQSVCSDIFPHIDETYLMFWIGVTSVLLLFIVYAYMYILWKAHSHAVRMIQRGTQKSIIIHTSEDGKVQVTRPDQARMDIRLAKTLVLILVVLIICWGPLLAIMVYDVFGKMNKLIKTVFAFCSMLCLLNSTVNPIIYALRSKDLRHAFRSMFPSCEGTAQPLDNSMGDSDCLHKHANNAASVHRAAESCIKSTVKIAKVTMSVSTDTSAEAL
Assay: Inhibition of CB1 receptor at 10 uM
Settings: not given

inhibition [%]	SMILES
-1	Nc1nc(N)c(-c2ccc(NCc3ccc(Cl)cc3)cc2)c(COCc2ccccc2)n1
